Measured values reported in article PMC6598219 (Saudi Pharmaceutical Journal : SPJ, 2019).
Values after ≈ are worked out from the molar mass of the structure shown.

How the values were obtained:
[1] = ABTS radical cation scavenging activity
Method in brief: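 ABTS radical cation formed by mixing aqueous 7 mmol/L ABTS and 2.45 mmol/L potassium persulfate 1:1 and keeping in the dark 6 h at room temperature. The radical was diluted in ethanol and equilibrated at 30 °C. Test compound aliquots at 20, 40, 60, 80 and 100 µg/mL were added, incubated 30 °C for 20 min, and read at 734 nm with BHA as reference. Scavenging % = (Ac − Aa)/Ac × 100. Results given as mean ± SD.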

[2] = DPPH free radical scavenging activity
Method in brief: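 Test compound aliquots at 20, 40, 60, 80 and 100 µg/mL were added to 0.004% DPPH solution, and absorbance was read at 520 nm after 30 min. BHA served as reference and methanol as control. Inhibition % = (Ao − At)/Ao × 100, with Ao the control absorbance. Results given as mean ± SD.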

## COc1ccc(O)c(C(C)(C)C)c1 [BHA, butylated hydroxyanisole]
[1]; at 100 µg/mL concentration
  ABTS scavenging property (%): 98.20 ± 4.60%
[1]; mean of three replicates
  IC50, ABTS radical scavenging: 28.70 ± 5.20 µg/mL (≈ 159 µM)
[2]; at 100 µg/mL
  DPPH free radical scavenging property (%): 93.4 ± 1.6%
[2]; mean of three replicates
  IC50, DPPH free radical scavenging: 34.50 ± 6.20 µg/mL (≈ 191 µM)
